# Assay outcomes (PubChem BioAssay)
# Insulin prom act = activators of insulin promoter-driven GFP, primary screen, imaging, TRM-6 cells (human fetal islet line), eGFP reporter, cell count; plate-scaled: unstimulated 0, stimulated control 100; activation, % at 2 µM; 130,000 tested, 0.81% active; AID 1296, 2008;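 active means activation at 2 µM above a set limit, confirmed on inspection of the cell images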;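 further: share of cells whose green reporter signal exceeds an intensity cutoff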
#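 Assay system: TRM-6 insulin promoter–eGFP reporter cells / Input: 1,000 cells per well / Medium: Low-glucose (5.5 mM) medium with tamoxifen / Also added: tamoxifen inducer, 0.75 µM, in seeding medium / Timing: overnight tamoxifen, then two-day compound incubation at 37 °C / Signal: automated fluorescence imaging of paraformaldehyde-fixed, Hoechst-counterstained cells, green channel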
# Active calls of the source: *. Shown is part of a subset that was picked to be rich in hits.
SMILES,Insulin prom act
CC(C(=O)N1CCOCC1)N1C(=O)c2ccccc2C1=O (centres undefined),282
COC(=O)c1cc(C(=O)c2ccc(C(C)(C)C)cc2)c[nH]1,0
Cc1ccc(C2=CSC3=NS(=O)(=O)CCN23)cc1,-8
O=C(CSc1nnc(-c2ccccc2)n1Cc1ccccc1)NNC(=O)c1ccccc1O,-8
Cc1ccc(NC(=O)CCSCCC(=O)Nc2ccc(C)c(C)c2)cc1C,3
CCC(CC)NC(=O)COC(=O)c1cccc(C)c1O,-1
COc1ccc(S(=O)(=O)N2CCc3ccccc32)cc1C(=O)OCc1nnc(-c2ccccc2)o1,-71
COc1ccc(CNc2nc3ccccc3n2CCN2CCOCC2)cc1,462*
Cc1cc(NC(=O)c2cnn3c(C(F)F)cc(C4CC4)nc23)no1,107
CCOc1ccc2c(c1)-c1c(ssc1=S)C(C)(C)N2C(=O)c1ccco1,-7
CCCCN1C(=O)C2C(C(=O)Nc3cccc(OC)c3)C3C=CC2(O3)C1C(=O)NC1CCCCC1C (centres undefined),126
Cn1c(=O)[nH]c(=O)c2c1nc(N1CCOCC1)n2CCCSc1ncccn1,-6
COc1ccc(OCc2nnc(SC(C)C(=O)Nc3nccs3)n2-c2ccccc2)cc1 (centres undefined),65
O=C1C=C(Nc2ccc(Cl)cc2)C(=O)N1c1ccc(Cl)cc1,-3
O=Cc1cn(CC(=O)N2CCOCC2)c2ccccc12,411*
CCc1ccc(C2=NNC(=Nc3cccc(S(=O)(=O)N(C)C)c3)SC2)cc1,117
O=C(COc1ccc(Br)cc1)N/N=C1\SCC(=O)N1c1ccc(F)cc1,-93
Cc1ccc2nc(SCC(=O)NNC(=O)c3ccccc3)[nH]c2c1,0
CCOC(=O)C1CCCN(CCC(=O)Nc2cccc(C)c2)C1 (centres undefined),7
O=C(CNC(=O)C1COc2ccccc2O1)N/N=C/c1ccc(O)cc1O (centres undefined),7
O=C(COC(=O)c1cccnc1Cl)c1ccc(F)cc1,426*
CCOC(=O)C(Cc1c[nH]c2ccccc12)NC(=O)c1ccco1 (centres undefined),-9
O=C(NCCc1ccccc1)c1oc2ccccc2c1COc1ccccc1,80*
COc1ccc(/C(O)=C/c2nc3ccc(C(=O)NCCc4cccc(C)c4)cc3[nH]c2=O)cc1OC,107
Cc1ccccc1C(=O)OCCN1CCOCC1,8
SMILES,Insulin prom act
CCOC(=O)NCc1ccc(S(=O)(=O)Nc2c(C)cccc2C)cc1,4
CCCNC(=O)Cn1c(=O)/c(=C\c2ccc(-c3ccc([N+](=O)[O-])cc3)o2)s/c1=C\C(=O)C(C)(C)C,270*
O=C(C[n+]1cccc(CNC(=O)c2ccc(OC(F)F)cc2)c1)c1ccccc1,341*
Cc1cc(=O)[nH]c(N/N=C/C2=C(N3CCOCC3)C(=C\c3ccc(Cl)cc3)/CC2)n1,-3
CCCn1c(SCC(=O)Nc2ccc(C(=O)Nc3ccccc3OC)cc2)n[nH]c1=O,7
CCOC(=O)N1CCC(Nc2c(-c3ccccc3)c(=O)c2=O)CC1,86*
COCc1cc(C)nc(Nc2ccccc2C)c1C#N,408*
COc1ccccc1C(=O)N/C(=C\c1ccc2c(c1)OCO2)C(=O)NCCc1nc2ccccc2[nH]1,0
O=C(O)c1ccc(NCCC2=CCCCC2)c([N+](=O)[O-])c1,8
COc1ccc(C(=O)NNC(=O)CCn2nnc(-c3ccc(C)cc3)n2)cc1OC,0
C=CCc1cc(C=O)cc(OC)c1OCc1c(Cl)cccc1Cl,10
CC1=C(C(=O)OCC2CCCO2)C(c2ccc(Cl)cc2)NC(=O)N1 (centres undefined),-9
O=C(NC1(C(F)(F)F)OCCO1)c1ccc(F)cc1,-79
CCCCn1c(=O)c(CCC(=O)OCC(=O)NCc2ccc(OC)c(OC)c2)nc2ccccc21,-82
Cc1cc(O)ccc1NC(=O)CCN1C(=O)c2ccc([N+](=O)[O-])cc2C1=O,4
CCCCc1ccc(S(=O)(=O)N2CCN(C(=O)c3ccco3)CC2)cc1,7
O=C(CCSc1ccccc1)N1CCN(C(=O)c2ccco2)CC1,156
COc1cccc(N2CCN(C3CC(=O)N(c4cccc(Cl)c4)C3=O)CC2)c1 (centres undefined),-4
O=C(CCCNC(=O)/C(=C\c1ccccc1F)NC(=O)c1ccccc1)OCc1ccccc1,257*
CCC(=O)N/C(=N/c1nc(C)cc(C)n1)Nc1cccc(OC)c1,-7
CCN1C(c2ccccc2)=C(c2ccccc2)S/C1=C\C=C1/SC(=S)N(C)C1=O,5
COc1ccc(-c2nnc(SCC(=O)c3ccc[nH]3)n2-c2ccccc2)cc1,0
CCc1cc(CC)c(/C=N/NC(N)=O)c(CC)c1,0
CCOC(=O)c1nn(-c2ccccc2)c2nnc(Cc3ccccc3)c(=O)n12,-8
CCN1C(=O)/C(=C\c2cccn2-c2ccc([N+](=O)[O-])cc2)N(CC)C1=S,-7
Cc1cccc(C)c1N(CC(O)Cn1c2ccccc2c2ccccc21)S(C)(=O)=O (centres undefined),89*
